In ChEMBL document CHEMBL3596186, “Synthesis and biological evaluation of diarylthiazole derivatives as antimitotic and antivascular agents with potent antitumor activity” (Bioorg Med Chem, 2015):
Calls of active or inactive are those of the source. The rule behind the calls is not given here.

Key:
HepG2 [1] = test: Induction of apoptosis in human HepG2 cells assessed as necrotic cells at 0.5 uM after 24 hrs by annexin V/propidium iodide staining-based flow cytometry (reference value: 1.59%); assay type: functional
HepG2 [2] = test: Induction of apoptosis in human HepG2 cells assessed as necrotic cells at 0.5 uM after 48 hrs by annexin V/propidium iodide staining-based flow cytometry (reference value: 1.59%); assay type: functional
HepG2 [3] = test: Induction of apoptosis in human HepG2 cells assessed as late apoptotic cells at 1 uM after 48 hrs by annexin V/propidium iodide staining-based flow cytometry (reference value: 3.74%); assay type: functional
HepG2 [4] = test: Induction of apoptosis in human HepG2 cells assessed as viable cells at 1 uM after 48 hrs by annexin V/propidium iodide staining-based flow cytometry (reference value: 89.8%); assay type: functional; details: HepG2, 48 h, read-out: Activity
HepG2 [5] = test: Antimitotic activity in human HepG2 cells assessed as demolishment of microtubule at 0.5 uM after 24 hrs by DAPI staining-based immmunofluorescence assay; assay type: functional, cell-based
Summary of the method: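 HepG2 cells seeded in 6-well plates and treated with compound. Fixed in 4% paraformaldehyde, permeabilized with 0.5% Triton X-100 in PBS, blocked 30 min in 5% goat serum at room temperature. Stained with monoclonal anti-α-tubulin 1 h at room temperature, then fluorescent secondary antibody, nuclei labelled with DAPI. Viewed by fluorescence microscopy.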

HUVEC = test: Antivascular activity against HUVEC assessed as inhibition of tube formation after 8 hrs by Matrigel assay; assay type: functional, cell-based; details: Homo sapiens
Summary of the method: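 Wells of prechilled plates coated with Matrigel and solidified 45 min at 37 °C. HUVECs (1 × 10^4) in EBM-2 containing compound (125-500 nM) seeded onto the gel and incubated 8 h at 37 °C. Capillary networks photographed at 100×; tubule numbers and line lengths counted manually.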

HCT-116 [6] = test: Antitumor activity against human HCT116 cells xenografted in Balb/c athymic nude mouse assessed as tumor growth inhibition at 20 mg/kg, ip administered daily after 42 days; assay type: functional; details: HCT-116, ip, 1008 h, read-out: TGI
Summary of the method: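 Female Balb/C athymic nude mice, 5-6 weeks old, implanted s.c. in the right flank with HCT116 cells in 100 µL HBSS. Tumor volume (π/6 × L × W²) and body weight measured every 2 days. Inhibition = (1 − treated/control tumor weight) × 100%.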

Mus musculus [7] = test: Toxicity in Balb/c athymic nude mouse xenografted with human HCT116 cells assessed as loss in body weight at 20 to 50 mg/kg, ip administered daily; assay type: organism-based, HCT-116; details: in vivo
Summary of the method: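 Female Balb/C athymic nude mice, 5-6 weeks old, implanted s.c. in the right flank with cells in HBSS. Once tumours reached about 100 mm3, mice were randomized (6 per group) to vehicle, 5-FU 10 mg/kg, or test agent 20 or 50 mg/kg i.p. daily. Body weight was recorded every two days.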

Mus musculus [8] = test: Toxicity in Balb/c athymic nude mouse xenografted with human HCT116 cells assessed as change in feeding and animal behavior at 20 to 50 mg/kg, ip administered daily; assay type: organism-based, HCT-116; details: in vivo
HepG2 [9] = test: Antiproliferative activity against human HepG2 cells after 48 hrs by MTT assay; assay type: functional, cell-based; details: HepG2, 48 h
Summary of the method: (§1)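 HCT116, HepG2, SMMC-7721, SK-OV-3 and A2780s grown in DMEM; A549 and MCF-7 in RPMI-1640; all with 10% FBS and penicillin/streptomycin at 37 °C, 5% CO2. Log-phase cells at 40,000-50,000 cells/mL treated with graded concentrations for 48 h. MTT 3 h, DMSO solubilization, A570. IC50 from percent growth versus untreated control; mean ± SEM of ≥3 independent dose-response experiments.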

Tubulin (Homo sapiens) = Tubulin (Homo sapiens) (UniProt P68371+Q9H4B7+P0DPH7+P68366+Q13509+Q71U36+P04350+Q3ZCM7+P07437+P68363+Q9BQE3+Q6PEY2+Q13885+Q9BVA1+Q9BUF5); test: Binding affinity to tubulin in human HepG2 cells at 5 uM after 4 hrs by EBI competition assay; assay type: cell-based
Summary of the method: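 HepG2 cells seeded at 500,000 cells/well, allowed to adhere, then treated with compound for 4 h. EBI added at 100 µM for 1.5 h. Cell extracts (about 20 µg protein) run on 10% SDS-PAGE, blotted to PVDF, probed with anti-β-tubulin, detected by ECL with GAPDH as loading control. Read-out is loss of the faster-migrating β-tubulin–EBI adduct band.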

A549 = test: Antiproliferative activity against human A549 cells after 48 hrs by MTT assay; assay type: functional, cell-based; details: A549, 48 h; summary of the method: as §1
[10] = Antiproliferative activity against human doxorubicin-resistant MCF7 cells after 48 hrs by MTT assay; assay type: functional, cell-based; details: MCF7, 48 h
Summary of the method: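 MCF-7/ADR (doxorubicin-resistant) and A549/T (taxol-resistant) cells in RPMI-1640 with 10% FBS and penicillin/streptomycin. Log-phase cells at 40,000-50,000 cells/mL exposed to graded concentrations for 48 h. MTT 3 h, DMSO solubilization, absorbance 570 nm. IC50 from percent growth versus untreated control; mean ± SEM of ≥3 independent experiments.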

HCT-116 [11] = test: Cell cycle arrest in human HCT116 cells assessed as accumulation at G1 phase at 0.2 uM after 24 hrs by flow cytometry (reference value: 53.98%); assay type: functional
HCT-116 [12] = test: Cell cycle arrest in human HCT116 cells assessed as accumulation at G1 phase at 1 uM after 24 hrs by flow cytometry (reference value: 53.98%); assay type: functional
HCT-116 [13] = test: Cell cycle arrest in human HCT116 cells assessed as accumulation at S phase at 0.2 uM after 24 hrs by flow cytometry (reference value: 25.66%); assay type: functional
HCT-116 [14] = test: Cell cycle arrest in human HCT116 cells assessed as accumulation at G2/M phase at 0.5 uM after 24 hrs by flow cytometry (reference value: 20.36%); assay type: functional
HCT-116 [15] = test: Induction of apoptosis in human HCT116 cells assessed as viable cells at 1 uM after 24 hrs by annexin V/propidium iodide staining-based flow cytometry (reference value: 92%); assay type: functional; details: HCT-116, 24 h, read-out: Activity
HCT-116 [16] = test: Induction of apoptosis in human HCT116 cells assessed as early apoptotic cells at 0.2 uM after 48 hrs by annexin V/propidium iodide staining-based flow cytometry (reference value: 2.83%); assay type: functional
Summary of the method: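 HCT116 cells treated with compound or DMSO for 24 or 48 h, trypsinized, washed twice in PBS and dual-stained with annexin-V and PI. Analysed by flow cytometry: early apoptotic cells scored as annexin-V+/PI−, late apoptotic cells as annexin-V+/PI+.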

HCT-116 [17] = test: Induction of apoptosis in human HCT116 cells assessed as viable cells at 0.2 uM after 48 hrs by annexin V/propidium iodide staining-based flow cytometry (reference value: 92%); assay type: functional; details: HCT-116, 48 h, read-out: Activity
HCT-116 [18] = test: Induction of apoptosis in human HCT116 cells assessed as late apoptotic cells at 0.5 uM after 48 hrs by annexin V/propidium iodide staining-based flow cytometry (reference value: 1.71%); assay type: functional
HepG2 [19] = test: Cell cycle arrest in human HepG2 cells assessed as accumulation at G1 phase at 0.5 uM after 24 hrs by flow cytometry (reference value: 62.74%); assay type: functional

- IC50 (HepG2 [9]): 26.4 nM
- Activity (Tubulin (Homo sapiens)): inactive
- IC50 (A549): 84 nM
SMILES: CCOc1ccc(-c2nc(N)sc2-c2cc(OC)c(OC)c(OC)c2)cc1
- Activity (HepG2 [1]): 0.81%
- Activity (HepG2 [2]): 0.7%
- Activity (HepG2 [3]): 2.67%
- viability at 1 µM (HepG2 [4]): 25.9%
- Activity (HepG2 [5]): Active
- Activity (HUVEC): Dose-dependent effect
- inhibition in vivo at 20 mg/kg (HCT-116 [6]): 49.5%
- Activity (Mus musculus [7]): Toxic
- Activity (Mus musculus [8]): Non-toxic
- IC50 [10]: 190 nM
- Activity (HCT-116 [11]): 29.2%
- Activity (HCT-116 [12]): 13.06%
- Activity (HCT-116 [13]): 22%
- Activity (HCT-116 [14]): 68.04%
- viability at 1 µM (HCT-116 [15]): 62.1%
- Activity (HCT-116 [16]): 40.2%
- viability at 0.2 µM (HCT-116 [17]): 31.1%
- Activity (HCT-116 [18]): 26.2%
- Activity (HepG2 [19]): 30.08%
